Screening results deposited in PubChem BioAssay by several laboratories.
Shown are actives, neighbours in structure and some others; about 3.4% of the full set was active somewhere.
TAAR1 agonist: human TAAR1 agonism | Q96RJ0 | CHO RD-HGA16 TAAR1, Fluo-8 calcium fluorescence; vehicle wells 0%, saturating PEA agonist 100% | activation, % at 3 µM | 360,000 compounds, 0.99% hits;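 active = activation above the mean activation of all test compounds in the run plus 3 SD, cut at about 38% in these data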
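System: CHO-derived RD-HGA16 cells with stable Gα16 and human TAAR1 / Times: 17-24 h plating, Fluo-8 75 min 37 °C, 30 min RT / Technique: calcium-sensitive Fluo-8 signal, excitation 470-495, emission 515-575 nm / Measure: % activation relative to PEA EC100 response / Benchmarks: DMSO and PEA EC100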
TRPN1 ag: agonists of zebrafish TRPN1 channel | HEK293 zebrafish TRPN1-YFP, Fluo-8 calcium fluorescence; 100% = response to 87 µM carbachol | activation, % at 3 µM | AID 1424 | 220,000 compounds, 0.18% hits;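 active = activation above its plate's cutoff, the mean activation of test wells on that plate plus 3 SD, cut at about 19% in these data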;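 note: 0% = DMSO alone and 100% = 87 µM carbachol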
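Control set: carbachol 87 µM as high control, DMSO as low control; system: HEK293 stable line with zebrafish TRPN1-YFP; read-out: % activation versus carbachol response; detection: intracellular calcium fluorescence with Fluo-8; doses: single test compound dose, 3 µM nominal, 0.3% DMSO; schedule: dye 1 h 37 °C plus 30 min RT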
LANA-H2A inh: blocks KSHV LANA binding to histone H2A/H2B. Q9QR71. cell-free LANA-H2A/H2B peptide, fluorescence polarization. 320,000 compounds, 0.6% hits. inhibition, % (concentration not given with the values). AID 2629; in the data active = inhibition mostly above about 10%, no sharp cut-off; inactive = mostly below about 6.7%
GPR7 antag: blocks human GPR7 receptor signaling | P48145 | GPR7-expressing cells, fluorescence antagonist assay | inhibition, % at 4.4 µM | 290,000 compounds, 1.1% hits; in the data active = inhibition above about 16%, passing the limit was not always enough;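 note: cells stimulated with the agonist NPW; 0% = agonist with vehicle and 100% = vehicle without agonist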
TAAR1 antag: antagonists of human TAAR1 | CHO RD-HGA16 TAAR1, Fluo-8 calcium fluorescence, antagonist | inhibition, % at 3 µM | 360,000 compounds, 1.5% hits | AID 624466;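 active = inhibition above a per-plate cutoff, the mean inhibition of test compounds on that plate plus 3 SD, cut at about 49% in these data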;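 note: 0% = DMSO plus EC80 beta-PEA response and 100% = DMSO alone without agonist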
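Assay system: CHO-derived RD-HGA16 cells stably expressing human TAAR1 plus Gα16. Timing: 140 s kinetic read after compound, 140 s after agonist. Technique: kinetic Fluo-8 calcium fluorescence measurement. Measure: % inhibition of agonist calcium response.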
TRPML3 ag: activates the human TRPML3 channel; Q8TDD5; AID 1448; activation, % at 3 µM; HEK293 TRPML3-YFP, Fluo-8 calcium fluorescence; 100% = the carbachol control signal; 220,000 compounds, 0.29% hits;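 active = activation above its plate's cutoff, the mean activation of the plate's test wells plus 3 SD, cut at about 12% in these data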;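 note: 0% = DMSO only wells and 100% = carbachol wells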
Target sequence (Q8TDD5 whole entry, looked up): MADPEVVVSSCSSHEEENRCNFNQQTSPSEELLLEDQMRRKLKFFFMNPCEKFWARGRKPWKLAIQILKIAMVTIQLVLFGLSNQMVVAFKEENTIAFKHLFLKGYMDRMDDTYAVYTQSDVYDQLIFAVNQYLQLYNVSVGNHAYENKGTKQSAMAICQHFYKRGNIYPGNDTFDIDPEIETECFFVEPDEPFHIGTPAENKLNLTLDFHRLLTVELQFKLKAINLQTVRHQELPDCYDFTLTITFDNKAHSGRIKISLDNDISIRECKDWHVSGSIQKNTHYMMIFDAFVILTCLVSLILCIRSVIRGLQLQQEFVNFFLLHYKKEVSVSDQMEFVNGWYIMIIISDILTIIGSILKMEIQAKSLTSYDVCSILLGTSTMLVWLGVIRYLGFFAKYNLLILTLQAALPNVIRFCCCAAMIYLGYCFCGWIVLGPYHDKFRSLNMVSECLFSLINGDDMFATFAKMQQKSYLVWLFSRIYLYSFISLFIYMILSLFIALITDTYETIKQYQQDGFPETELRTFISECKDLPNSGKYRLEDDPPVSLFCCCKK
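Material: HEK293 cells stably carrying human TRPML3-YFP; compound dosing: single dose, 3 µM final nominal compound, 0.3% DMSO final; incubation: 1-h 37 °C dye load, 5-s basal, 120-s post-compound reads; technique: Fluo-8 intracellular calcium fluorescence, excitation 470-495 nm, emission 515-575 nm; read-out basis: percent activation from peak-to-basal fluorescence ratio, scaled between DMSO and carbachol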
GPR7 antag conf: human GPR7 antagonism, confirmation assay; shares compounds with GPR7 antag; AID 1952; 2,400 compounds, 52% hits; inhibition, % at 4.4 µM; GPR7-expressing cells, calcium fluorescence antagonist mode; in the data active = inhibition above about 24%;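 note: stimulated with the GPR7 agonist NPW; 0% = agonist plus vehicle and 100% = vehicle alone without agonist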
MCHR1 antag: counter-screen for GPR7 antagonists: antagonists of human MCHR1; shares compounds with GPR7 antag; 2,400 compounds, 62% hits; MCHR1-expressing cells, fluorescence antagonist assay; inhibition, % at 4.4 µM; in the data active = inhibition above about 22%;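 note: 0% = vehicle with agonist and 100% = vehicle without agonist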
Starred values were filed as active, the others as inactive; x = not tested or not shown.

SMILES	TAAR1 agonist	TRPN1 ag	LANA-H2A inh	GPR7 antag	TAAR1 antag	TRPML3 ag	GPR7 antag conf	MCHR1 antag
O=C(c1ccc2c(c1)OCO2)N(Cc1ccco1)C1(C(=O)NC2CCCCC2)CCCCC1	12.1	-1.0	-3.8	41.2*	-10.2	-0.1	40.0*	42.3*
CCOC(=O)C(=O)N(C)c1c(CC)nc2c(OCc3cccc(OC)c3)cccn12	-0.5	x	x	x	-5.9	x	x	x
C=CCCC1CN(Cc2ccc(OC)cc2)S(=O)(=O)c2c(cccc2N2CCCCC2)O1 (stereo not given)	8.2	x	x	x	-68.6	x	x	x
O=C(c1cc(COc2ccc(F)c(F)c2)on1)N1CCN(C2CCCCC2)C(=O)C1	14.7	x	6.4	26.7*	26.0	x	11.2	3.9
COCCCN1CCN(C2Cc3ccccc3Sc3ccc(Cl)cc32)CC1 (stereo not given)	11.2	0.9	-0.5	24.2*	6.5	1.1	22.5	34.0*
O=C(COc1ccc(F)cc1)N1CCc2ccccc2C1	5.5	-0.2	-6.5	28.0*	-8.5	-0.1	21.1	9.5
Cc1cc(C)cc(NC(=O)C2C3C=CC4(O3)C2C(=O)N(CCCN2CCCC2)C4C(=O)NC2CCCC(C)C2C)c1 (stereo not given)	0.1	x	-1.3	26.7*	-11.7	x	-18.9	-10.8
COc1ccc(C=O)cc1OS(=O)(=O)c1ccc(NC(C)=O)cc1	4.4	3.8	0.4	16.2	4.3	2.1	x	x
CC(=O)Oc1cccc(N2C(=O)c3cccc4c([N+](=O)[O-])ccc(c34)C2=O)c1	4.1	x	-7.1	60.4*	21.7	x	54.3*	35.9*
CCNC(=O)C1(C)CCCN1C(=O)c1cnc2ccccc2n1 (stereo not given)	0.6	x	x	x	-0.4	x	x	x
O=C1C2C3c4ccccc4C(c4ccccc43)C2c2nc3ccccc3n21 (stereo not given)	18.8	-1.6	-2.7	22.1*	45.1	-0.3	7.8	31.7*
O=C(CN(C(=O)CNC(=O)c1ccco1)c1ccc(F)cc1)NC1CCCCC1	4.9	x	1.2	-8.0	-5.1	x	x	x
O=[N+]([O-])c1cccnc1Oc1ccc(OCc2ccccc2)cc1	2.1	x	0.7	0.6	15.6	x	x	x
O=[N+]([O-])c1ccc(N2CCSCC2)cc1	14.9	-2.8	-1.1	29.5*	10.3	-0.8	4.6	6.3
COC(=O)C1=C(N)Oc2cc(N(C)C)ccc2C1c1ccccc1OC (stereo not given)	13.3	-0.7	0.3	25.0*	-7.0	0.2	8.6	33.1*
CC(C)CNS(=O)(=O)c1ccc(CCC(=O)N2CCN(c3ccc(F)cc3)CC2)cc1	6.8	8.5	-1.2	29.9*	7.5	2.1	6.5	42.5*
CC1CCCC(C)N1S(=O)(=O)c1ccc(NC(=O)CNC2CCCC2)cc1 (stereo not given)	15.4	x	-1.4	53.7*	-5.2	x	22.9	5.7
COC(=O)c1cccc(NC(=O)c2cnccn2)c1	3.5	x	5.4	24.1*	-5.3	x	7.8	1.4
Cc1ccccc1S(=O)(=O)Cc1ccc(C(=O)NC2CCC(C)CC2)o1 (stereo not given)	1.6	x	0.0	-2.2	-27.4	x	x	x
Cc1cccc(NC(=O)N2CCCC(CNC(=O)c3ccccc3Cl)C2)c1C (stereo not given)	3.7	x	4.3	-2.9	-14.4	x	x	x
CC(NCc1cc(Br)ccc1OCC(N)=O)C12CC3CC(CC(C3)C1)C2 (stereo not given)	26.9	x	-0.1	27.3*	33.4	x	28.5*	35.2*
Cn1nnnc1SCCNCc1ccccc1F	4.6	0.0	4.0	4.3	24.1	0.8	x	x
CCOC(=O)C(C)Sc1ncnc2c1nnn2-c1ccc(F)cc1 (stereo not given)	16.1	-0.6	0.8	43.9*	18.0	-1.2	37.5*	44.1*
CC(C)CCNC(=O)NC(=O)CN1C(=O)NC2(CCCCC2)C1=O	1.0	1.7	5.5	23.8*	-8.2	0.1	-7.9	-2.2
